Experiments:
MT4 [1] = experiment: In vitro inhibition of cytopathic effect was determined against HIV-1 IIIB in MT-4 cells using MTT cytoprotection assay; settings: Homo sapiens
[2] = In vitro inhibition of cytopathic effect was determined against HIV-1 RF in CEM-SS cells using MTS cytoprotection assay; type: functional, cell-based
Procedure, shortened: (§1)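 CEM-SS cells from exponential culture, 5 × 10^3 per well, mixed with pretitered HIV-1 RF and serially diluted compound. Incubated 6 days at 37 °C, 5% CO2. MTS added, colour developed overnight at 37 °C, read at 490 nm, expressed as percent of uninfected drug-free control. EC50 is 50% protection from cytopathic effect; CC50 is 50% death of uninfected cells. Triplicates on each of two sister plates, plate values averaged.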

CEM-SS = experiment: 50% cell death in uninfected CEM-SS cells was determined using MTS cytoprotection assay; type: functional; settings: Homo sapiens
Procedure, shortened: as §1

MT4 [3] = experiment: 50% cell death in uninfected MT-4 cells was determined using MTS cytoprotection assay; type: functional; settings: Homo sapiens, in the assay text read “MTT cytoprotection assay” for “MTS cytoprotection assay”
Procedure, shortened: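 MT-4 cells at 6 × 10^5 cells/mL, infected with HIV-1 IIIB or HIV-2 ROD at 100–300 CCID50, or mock-infected. Serial 5-fold compound dilutions, triplicate wells. After 5 days, viability read by MTT reduction at 540 and 690 nm, median OD of three wells. CC50 is 50% drop in OD540 of mock-infected cells; EC50 is 50% protection from viral cytopathic effect.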

[4] = In vitro inhibition of cytopathic effect was determined against HIV-1 IIIB in MT-4 cells using MTT cytoprotection assay; settings: MT4

Structure (SMILES): CC(C)CCCC(C)[C@H]1CC[C@H]2[C@@H]3CCC4C[C@@H](CCC=C(c5cc(Cl)c(O)c(C(=O)NCC(=O)O)c5)c5cc(Cl)c(O)c(C(=O)NCC(=O)O)c5)CC[C@]4(C)[C@H]3CC[C@]12C (some centres undefined)
- EC50 (MT4 [1]): 57.6 µM
- EC50 [2]: 3.4 µM
- CC50 (CEM-SS): > 200 µM
- CC50 (MT4 [3]): > 125 µM

Structure (SMILES): CC(C)CCCC(C)[C@H]1CC[C@H]2[C@@H]3CCC4C[C@@H](CCC=C(c5cc(Cl)c(O)c(C(=O)NCC(=O)OC(C)(C)C)c5)c5cc(Cl)c(O)c(C(=O)NCC(=O)OC(C)(C)C)c5)CC[C@]4(C)[C@H]3CC[C@]12C (some centres undefined)
- CC50 (CEM-SS): > 125 µM
- EC50 [4]: > 125 µM
- CC50 (MT4 [3]): > 125 µM

Structure (SMILES): CC(C)CCCC(C)[C@H]1CC[C@H]2[C@@H]3CCC4C[C@@H](CCC=C(c5cc(Cl)c(O)c(C(=O)NCCC(=O)O)c5)c5cc(Cl)c(O)c(C(=O)NCCC(=O)O)c5)CC[C@]4(C)[C@H]3CC[C@]12C (some centres undefined)
- CC50 (CEM-SS): > 200 µM
- EC50 [4]: 73.8 µM
- CC50 (MT4 [3]): > 125 µM

Structure (SMILES): CC(C)CCCC(C)[C@H]1CC[C@H]2[C@@H]3CCC4C[C@@H](CCCC(c5cc(Cl)c(O)c(C(=O)NCC(=O)O)c5)c5cc(Cl)c(O)c(C(=O)NCC(=O)O)c5)CC[C@]4(C)[C@H]3CC[C@]12C (some centres undefined)
- CC50 (CEM-SS): > 200 µM
- EC50 [4]: 39.4 µM
- CC50 (MT4 [3]): > 125 µM

Structure (SMILES): CC(C)CCCC(C)[C@H]1CC[C@H]2[C@@H]3CCC4C[C@@H](CCC=C(c5cc(Cl)c(O)c(C(=O)N[C@@H](CC(C)C)C(=O)O)c5)c5cc(Cl)c(O)c(C(=O)N[C@@H](CC(C)C)C(=O)O)c5)CC[C@]4(C)[C@H]3CC[C@]12C (some centres undefined)
- EC50 [2]: 40 µM
- CC50 (CEM-SS): > 200 µM
- EC50 [4]: 63.4 µM
- CC50 (MT4 [3]): > 125 µM

Structure (SMILES): COc1c(Cl)cc(Cc2cc(C(=CCC[C@H]3CC[C@@]4(C)C(CC[C@H]5[C@@H]6CC[C@H](C(C)CCCC(C)C)[C@@]6(C)CC[C@@H]54)C3)c3cc(Cc4cc(Cl)c(OC)c(C(=O)O)c4)c(OC)c(C(=O)O)c3)cc(C(=O)O)c2OC)cc1C(=O)O (some centres undefined)
- EC50 [2]: 2.9 µM
- CC50 (CEM-SS): 50 µM
- EC50 [4]: 12.5 µM
- CC50 (MT4 [3]): 41 µM

Structure (SMILES): CC(C)CCCC(C)[C@H]1CC[C@H]2[C@@H]3CCC4C[C@@H](CCC=C(c5cc(Cl)c(O)c(C(=O)N[C@@H](CC(=O)O)C(=O)O)c5)c5cc(Cl)c(O)c(C(=O)N[C@@H](CC(=O)O)C(=O)O)c5)CC[C@]4(C)[C@H]3CC[C@]12C (some centres undefined)
- CC50 (CEM-SS): 90 µM
- CC50 (MT4 [3]): > 125 µM

Structure (SMILES): CC(C)CCCC(C)[C@H]1CC[C@H]2[C@@H]3CCC4C[C@@H](CCC=C(c5cc(Cl)c(OCc6ccc(CC(=O)O)cc6)c(C(=O)O)c5)c5cc(Cl)c(OCc6ccc(CC(=O)O)cc6)c(C(=O)O)c5)CC[C@]4(C)[C@H]3CC[C@]12C (some centres undefined)
- EC50 [2]: 1.8 µM
- EC50 [4]: 4.1 µM

Structure (SMILES): CC(C)CCCC(C)[C@H]1CC[C@H]2[C@@H]3CCC4C[C@@H](CCC=C(c5cc(Cl)c(O)c(C(=O)N[C@@H](Cc6ccccc6)C(=O)O)c5)c5cc(Cl)c(O)c(C(=O)N[C@@H](Cc6ccccc6)C(=O)O)c5)CC[C@]4(C)[C@H]3CC[C@]12C (some centres undefined)
- EC50 [2]: > 200 µM
- CC50 (CEM-SS): > 200 µM
- EC50 [4]: > 62 µM
- CC50 (MT4 [3]): 62 µM

Structure (SMILES): CC(C)CCCC(C)[C@H]1CC[C@H]2[C@@H]3CCC4C[C@@H](CCC=C(c5cc(Cl)c(OCc6ccc(-c7cccc(C(=O)O)c7)cc6)c(C(=O)O)c5)c5cc(Cl)c(OCc6ccc(-c7cccc(C(=O)O)c7)cc6)c(C(=O)O)c5)CC[C@]4(C)[C@H]3CC[C@]12C (some centres undefined)
- EC50 [2]: 6.1 µM
- EC50 [4]: 12 µM
- CC50 (MT4 [3]): 79 µM

Structure (SMILES): CC(C)CCCC(C)[C@H]1CC[C@H]2[C@@H]3CCC4C[C@@H](CCC=C(c5cc(Cl)c(O)c(C(=O)O)c5)c5cc(Cl)c(O)c(C(=O)O)c5)CC[C@]4(C)[C@H]3CC[C@]12C (some centres undefined)
- EC50 [2]: 5.1 µM
- EC50 [4]: 3 µM
- CC50 (MT4 [3]): > 125 µM

Structure (SMILES): COc1ccc(C(=O)Nc2cc(C(=CCC[C@H]3CC[C@@]4(C)C(CC[C@H]5[C@@H]6CC[C@H](C(C)CCCC(C)C)[C@@]6(C)CC[C@@H]54)C3)c3cc(NC(=O)c4ccc(OC)c(C(=O)O)c4)c(OC)c(C(=O)O)c3)cc(C(=O)O)c2OC)cc1C(=O)O (some centres undefined)
- EC50 [2]: 28.6 µM
- CC50 (CEM-SS): 47 µM
- EC50 [4]: 8.4 µM
- CC50 (MT4 [3]): 81 µM

Structure (SMILES): CC(C)CCCC(C)[C@H]1CC[C@H]2[C@@H]3CCC4C[C@@H](CCC=C(c5cc(Cl)c(OCc6ccc(C(=O)O)cc6)c(C(=O)O)c5)c5cc(Cl)c(OCc6ccc(C(=O)O)cc6)c(C(=O)O)c5)CC[C@]4(C)[C@H]3CC[C@]12C (some centres undefined)
- EC50 [2]: 0.5 µM
- CC50 (MT4 [3]): 89 µM

Structure (SMILES): CC(C)CCCC(C)[C@H]1CC[C@H]2[C@@H]3CCC4C[C@@H](CCCC(c5cc(Cl)c(O)c(C(=O)N[C@@H](CCC(=O)O)C(=O)O)c5)c5cc(Cl)c(O)c(C(=O)N[C@@H](CCC(=O)O)C(=O)O)c5)CC[C@]4(C)[C@H]3CC[C@]12C (some centres undefined)
- CC50 (CEM-SS): 34 µM
- EC50 [4]: 10.3 µM
- CC50 (MT4 [3]): > 125 µM

Structure (SMILES): CC(C)CCCC(C)[C@H]1CC[C@H]2[C@@H]3CCC4C[C@@H](CCC=C(c5cc(Cl)c(OCc6cccc(C(=O)O)c6)c(C(=O)O)c5)c5cc(Cl)c(OCc6cccc(C(=O)O)c6)c(C(=O)O)c5)CC[C@]4(C)[C@H]3CC[C@]12C (some centres undefined)
- CC50 (MT4 [3]): 76 µM

Structure (SMILES): CC(C)CCCC(C)[C@H]1CC[C@H]2[C@@H]3CCC4C[C@@H](CCC=C(c5cc(Cl)c(O)c(C(=O)N[C@@H](CCC(=O)O)C(=O)O)c5)c5cc(Cl)c(O)c(C(=O)N[C@@H](CCC(=O)O)C(=O)O)c5)CC[C@]4(C)[C@H]3CC[C@]12C (some centres undefined)
- CC50 (CEM-SS): 82 µM
- EC50 [4]: 8.9 µM
- CC50 (MT4 [3]): > 125 µM

Structure (SMILES): CC(C)CCCC(C)[C@H]1CC[C@H]2[C@@H]3CCC4C[C@@H](CCC=C(c5cc(Cl)c(OCc6ccccc6C(=O)O)c(C(=O)O)c5)c5cc(Cl)c(OCc6ccccc6C(=O)O)c(C(=O)O)c5)CC[C@]4(C)[C@H]3CC[C@]12C (some centres undefined)
- EC50 [2]: 39.8 µM
- EC50 [4]: > 37 µM

Structure (SMILES): CC(C)CCCC(C)[C@H]1CC[C@H]2[C@@H]3CCC4C[C@@H](CCCC(c5cc(Cl)c(OCc6ccc(C(=O)O)cc6)c(C(=O)O)c5)c5cc(Cl)c(OCc6ccc(C(=O)O)cc6)c(C(=O)O)c5)CC[C@]4(C)[C@H]3CC[C@]12C (some centres undefined)
- EC50 [2]: 4.8 µM
- CC50 (CEM-SS): > 200 µM
- EC50 [4]: 5.1 µM
- CC50 (MT4 [3]): > 125 µM

Structure (SMILES): CC(C)CCCC(C)[C@H]1CC[C@H]2[C@@H]3CCC4C[C@@H](CCC=C(c5cc(Cl)c(OCc6ccc(-c7ccc(C(=O)O)cc7)cc6)c(C(=O)O)c5)c5cc(Cl)c(OCc6ccc(-c7ccc(C(=O)O)cc7)cc6)c(C(=O)O)c5)CC[C@]4(C)[C@H]3CC[C@]12C (some centres undefined)
- EC50 [2]: > 100 µM
- EC50 [4]: > 100 µM
- CC50 (MT4 [3]): 100 µM

Structure (SMILES): CC(C)CCCC(C)[C@H]1CC[C@H]2[C@@H]3CCC4C[C@@H](CCC=C(c5cc(Cl)c(OCc6ccc(-c7ccccc7C(=O)O)cc6)c(C(=O)O)c5)c5cc(Cl)c(OCc6ccc(-c7ccccc7C(=O)O)cc6)c(C(=O)O)c5)CC[C@]4(C)[C@H]3CC[C@]12C (some centres undefined)
- EC50 [2]: 5.2 µM
- EC50 [4]: 10.1 µM

Source: ChEMBL document CHEMBL1134356, “Correlation of anti-HIV activity with anion spacing in a series of cosalane analogues with extended polycarboxylate pharmacophores” (J Med Chem, 2001)
